# “Also recorded” adds a separate entry of the source. Structures can show the parent of a compound that is named as a salt. Where two headings read alike, the source gives them in different places.
# How the values were obtained:
# [1] = tested on: T. gondii TgGoatUS4 oocysts; assay: Mouse model of T. gondii oocyst infection, TgGoatUS4 oocysts; format: in vivo, Toxoplasma gondii; details: 25 or 100 mg/kg, versus untreated infected mice
# Procedure, shortened: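 Mice, 5 per group, were challenged orally with TgGoatUS4 oocysts that had been sporulated in 2% sulfuric acid and neutralised with 3.3% NaOH. Test compound was given at 100 or 25 mg/kg as a 1 mL suspension by oral gavage in 1% DMSO/5% PEG 400/94% of 0.5% CMC. Controls were compound-only and untreated infected mice. Survival was observed daily, with tachyzoites sought in tissue smears.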
# [2] = tested on: mice; assay: In vivo toxicity in uninfected mice dosed orally; details: for Day of Death: Challenge None, B7 mice; for toxic effects on oral dosing (survival, well-being criteria): gavage daily for nine days, 100mg/kg
# [3] = tested on: HFF cells; assay: In vitro toxicity assay on HFF host cells; format: cell-based, human; details: HFF used as host cells in the parasite assay
# [4] = tested on: THdhxgTRP tachyzoites transfected with pLK47; assay: Insertional mutagenesis experiments: selection of resistant mutants; format: cell-based, Toxoplasma gondii; details: prolonged incubation (six weeks); data not shown
# [5] = tested on: T. gondii tachyzoites; assay: In vitro inhibition of T. gondii tachyzoites; format: cell-based, Toxoplasma gondii; details: for MIC50 / MIC90: T. gondii tachyzoites in vitro; for activity against T. gondii tachyzoites in words: in vitro, only MIC50 ≤ 1 μM considered active
# [6] = tested on: P. falciparum D6 (CDC/Sierra Leone); assay: Malaria SYBR Green I-based fluorescence; format: cell-based; details: Plasmodium falciparum, D6, 72 h, read-out: D6 IC50
# [7] = tested on: P. falciparum TM91-C235; assay: Malaria SYBR Green I-based fluorescence; format: cell-based, Plasmodium falciparum; details: for IC50: Plasmodium falciparum, 72 h; for efficacy against TM91-C235 compared with D6: comparison of IC50 values of the two strains
# [8] = tested on: RH-YFP tachyzoites; assay: Determination of static or cidal effects on RH-YFP tachyzoites; format: cell-based, Toxoplasma gondii; details: 1 μM; for static or cidal effect: Conditions A-D, growth assessed at days 11, 17, 25; for duration of treatment giving a cidal effect: compound removed after treatment
# [9] = Hydrolytic stability on incubation in THF and buffer; details: mixture of THF and buffer (pH 7.4 or pH 8.5); data not shown
# [10] = tested on: T. gondii Me-49 oocysts; assay: Mouse model of T. gondii oocyst infection, ME49 oocysts; format: in vivo, Toxoplasma gondii; details: 25 or 100 mg/kg, versus untreated infected mice
# Procedure, shortened: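 […] female mice (~25 g), 5 per group. Each mouse received test compound at 100 or 25 mg/kg (2.5 or […], 1.0 mL) by oral gavage in 1% DMSO/5% PEG 400/94% of 0.5% CMC, with or without 100 acid-sporulated, NaOH-neutralised ME49 oocysts orally. Controls were compound-only and oocyst-only groups. Mice were observed daily for survival. Infection was confirmed by tachyzoites in tissue smears.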
compound,measurement,setting,value
"2-((2,4-bis(trifluoromethyl)phenyl)carbamoyl)-4-chlorophenyl(2-hydrazinyl-2-oxoethyl) (methyl)carbamate hydrochloride [Compound 14b]",increased survival,[1],1 days
same,Day of Death,[2]; 25 mg/kg oral gavage,None
same,Day of Death,[2]; 100 mg/kg oral gavage,None
same,"toxic effects on oral dosing (survival, well-being criteria)",[2],all mice were alive and appeared healthy
same,Toxicity,[3],>1000 nM
same,growth of insertional mutant parasites in the presence of compound,[4],No parasite growth
"5-chloro-2-hydroxy-N-(3,4,5-trimethoxyphenyl)benzamide [Compound 3q]",MIC50,[5],>1 µM
same,MIC90,[5],>1 µM
same,activity against T. gondii tachyzoites in words,[5],devoid of activity; also recorded: inactive
5-chloro-2-hydroxy-N-(5-methoxy-2-methylphenyl)benzamide [Compound 3x],MIC50,[5],>1 µM
same,MIC90,[5],>1 µM
5-chloro-N-(3-cyano-4-fluorophenyl)-2-hydroxybenzamide [Compound 3t],MIC50,[5],>1 µM
same,MIC90,[5],>1 µM
"CCN(CC)CCCC(C)Nc1ccnc2cc(Cl)ccc12 (stereo not drawn) [Chloroquine, reference compound]",IC50,[6],7 nM
same,IC50,[7]; read-out: C235 IC50,89 nM
"CC(C)(C)c1cccc(NC(=O)c2cc(Cl)ccc2O)c1 [Compound 3i, N-(3-tert-butylphenyl)-5-chloro-2-hydroxybenzamide]",static or cidal effect,[8],parasitostatic; also recorded: static effect
same,activity against T. gondii tachyzoites in words,[5],much more active than 3l
same,IC50,"[7]; read-out: C235 IC50, multi-drug resistant strain TM91-C235, 72 hours",> 6500 nM
same,efficacy against TM91-C235 compared with D6,[7],two-fold higher IC50
same,Toxicity,[3],>1000 nM
same,growth of insertional mutant parasites in the presence of compound,[4],No parasite growth
O=C(Nc1cc(C(F)(F)F)cc(C(F)(F)F)c1)c1cc(Cl)ccc1O [Compound 3j],static or cidal effect,[8],parasitocidal; also recorded: cidal
same,duration of treatment giving a cidal effect,[8],cidal effect after four days of treatment
same,activity against T. gondii tachyzoites in words,[5],promising activity
same,efficacy against TM91-C235 compared with D6,[7],equally effective
same,Toxicity,[3],>1000 nM
same,growth of insertional mutant parasites in the presence of compound,[4],No parasite growth
"O=C(Nc1ccc([N+](=O)[O-])cc1Cl)c1ccccc1O [Compound 3k, N-(2-chloro-4-nitrophenyl)-2-hydroxybenzamide]",activity against T. gondii tachyzoites in words,[5],eliminated activity altogether
"COc1ccc(NC(=O)c2cc(Cl)ccc2O)cc1OC [Compound 3v, 5-chloro-N-(3,4-dimethoxyphenyl)-2-hydroxybenzamide]",activity against T. gondii tachyzoites in words,[5],devoid of activity
"O=C(Nc1cccc(OC(F)F)c1)c1cc(Cl)ccc1O [Compound 3z, 5-chloro-N-(3-(difluoromethoxy)phenyl)-2-hydroxybenzamide]",MIC50,[5],>1 µM
same,MIC90,[5],>1 µM
"Nc1ccc(NC(=O)c2cc(Cl)ccc2O)c(Cl)c1 [Compound 5, N-(4-amino-2-chlorophenyl)-5-chloro-2-hydroxybenzamide hydrochloride]",activity against T. gondii tachyzoites in words,[5],all activity was lost; also recorded: destroyed
"O=C(Oc1ccc(Cl)cc1C(=O)Nc1ccc([N+](=O)[O-])cc1Cl)c1ccccc1 [Compound 7a, 4-chloro-2-((2-chloro-4-nitrophenyl)carbamoyl)phenyl benzoate]",stability against hydrolysis,[9],hydrolytically labile
same,static or cidal effect,[8],parasitocidal; also recorded: cidal
same,duration of treatment giving a cidal effect,[8],cidal effect after four days of treatment
same,activity against T. gondii tachyzoites in words,[5],apparent increase in potency over 4
same,efficacy against TM91-C235 compared with D6,[7],equally effective
same,Toxicity,[3],>1000 nM
same,growth of insertional mutant parasites in the presence of compound,[4],No parasite growth
"COC(=O)[C@@H]1CCCN1C(=O)Oc1ccc(Cl)cc1C(=O)Nc1ccc([N+](=O)[O-])cc1Cl [Compound 7b, (S)-1-(4-chloro-2-((2-chloro-4-nitrophenyl)carbamoyl)phenyl) 2-methyl pyrrolidine-1,2-dicarboxylate]",stability against hydrolysis,[9],much more stable against hydrolysis
"O=C(Nc1ccc([N+](=O)[O-])cc1Cl)c1cc(Cl)ccc1OC(=O)N1CCOCC1 [Compound 7c, 4-chloro-2-((2-chloro-4-nitrophenyl)carbamoyl)phenyl morpholine-4-carboxylate]",stability against hydrolysis,[9],much more stable against hydrolysis
same,activity against T. gondii tachyzoites in words,[5],devoid of activity
"CN1CCN(C(=O)Oc2ccc(Cl)cc2C(=O)Nc2ccc([N+](=O)[O-])cc2Cl)CC1 [Compound 7d, 4-chloro-2-((2-chloro-4-nitrophenyl)carbamoyl)phenyl 4-methylpiperazine-1-carboxylate]",stability against hydrolysis,[9],much more stable against hydrolysis
same,activity against T. gondii tachyzoites in words,[5],modest activity; also recorded: devoid of activity
"CN(CC(=O)NN)C(=O)Oc1ccc(Cl)cc1C(=O)Nc1ccc([N+](=O)[O-])cc1Cl.Cl [Compound 14a, 4-chloro-2-((2-chloro-4-nitrophenyl)carbamoyl)phenyl (2-hydrazinyl-2-oxoethyl)(methyl) carbamate hydrochloride]",static or cidal effect,[8],cidal
same,duration of treatment giving a cidal effect,[8],cidal effect after ten days of treatment
same,efficacy against TM91-C235 compared with D6,[7],equally effective
same,increased survival,[10],1 days
same,Day of Death,[2]; 25 mg/kg oral gavage,None
same,Day of Death,[2]; 100 mg/kg oral gavage,None
same,"toxic effects on oral dosing (survival, well-being criteria)",[2],all mice were alive and appeared healthy
same,Toxicity,[3],>1000 nM
"N-(2,3-dihydrobenzo[b][1,4]dioxin-6-yl)-2-hydroxybenzamide [Compound 3ab]",MIC50,[5],>1 µM
same,MIC90,[5],>1 µM
same,activity against T. gondii tachyzoites in words,[5],devoid of activity; also recorded: inactive
"N-(2,4-dichlorophenyl)-5-chloro-2-hydroxybenzamide [Compound 3n]",activity against T. gondii tachyzoites in words,[5],slight activity; also recorded: active
"N-(2,4-difluorophenyl)-5-chloro-2-hydroxybenzamide [Compound 3o]",MIC50,[5],>1 µM
same,MIC90,[5],>1 µM
same,activity against T. gondii tachyzoites in words,[5],inactive
N-(2-chloro-5-nitrophenyl)-5-methyl-2-hydroxybenzamide [Compound 3m],activity against T. gondii tachyzoites in words,[5],decreased potency; also recorded: inactive; also recorded: about one-half as active as 4
